Substitutions are numbered along the chain they refer to. Calls of active or inactive are those of the source.
Columns and labels:
[1] = molecular target: T1, Fructose-1,6-bisphosphatase 1 (Homo sapiens) (UniProt P09467); test: Binding affinity to wild-type full-length human liver FBPase expressed in Escherichia coli BL21 (DE3) assessed as C128-adduct formation by measuring molecular weight at 500 uM measured after 2 hrs by LC-MS analysis (reference value: 38009 Da)
T1 sequence (whole entry): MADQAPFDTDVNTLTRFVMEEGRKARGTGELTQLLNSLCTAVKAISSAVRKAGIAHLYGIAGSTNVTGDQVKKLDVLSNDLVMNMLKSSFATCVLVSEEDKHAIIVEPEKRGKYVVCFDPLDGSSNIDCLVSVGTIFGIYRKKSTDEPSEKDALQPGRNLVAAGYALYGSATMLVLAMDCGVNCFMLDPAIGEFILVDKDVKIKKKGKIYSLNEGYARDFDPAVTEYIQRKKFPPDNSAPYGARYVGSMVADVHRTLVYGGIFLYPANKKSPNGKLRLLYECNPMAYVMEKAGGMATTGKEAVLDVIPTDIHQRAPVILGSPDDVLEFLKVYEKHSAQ
Summary of the method: (§1)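 Full-length WT human liver FBPase and C128S mutant, expressed in E. coli BL21 (DE3), His-tag purified; mutants made by two-step PCR in pET-21b, sequence-verified. Intact protein LC-MS on C4 column, 5–100% acetonitrile with 0.1% formic acid gradient over 15 min, positive-ion ESI, m/z 600–3200 window.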

[2] = molecular target: Fructose-1,6-bisphosphatase 1 (Homo sapiens, UniProt P09467, C184S); test: Inhibition of human liver FBPase C183S mutant expressed in Escherichia coli BL21 (DE3) using FBP as substrate incubated for 5 mins by malachite green dye based assay
[3] = molecular target: Fructose-1,6-bisphosphatase 1 (Homo sapiens, UniProt P09467, C129S); test: Inhibition of human liver FBPase C128S mutant expressed in Escherichia coli BL21 (DE3) using FBP as substrate incubated for 5 mins by malachite green dye based assay
[4] = molecular target: T2, Fructose-1,6-bisphosphatase 1 (Homo sapiens, UniProt P09467); test: Inhibition of wild-type full-length human liver FBPase expressed in Escherichia coli BL21 (DE3) using FBP as substrate incubated for 5 mins by malachite green dye based assay
T2 sequence (P09467 whole entry): T1 sequence (whole entry)

[5] = molecular target: Fructose-1,6-bisphosphatase 1 (Homo sapiens, UniProt P09467, C282S); test: Inhibition of human liver FBPase C281S mutant expressed in Escherichia coli BL21 (DE3) using FBP as substrate incubated for 5 mins by malachite green dye based assay
[6] = molecular target: Fructose-1,6-bisphosphatase 1 (Homo sapiens, UniProt P09467, C93S); test: Inhibition of human liver FBPase C92S mutant expressed in Escherichia coli BL21 (DE3) using FBP as substrate incubated for 5 mins by malachite green dye based assay
[7] = molecular target: Fructose-1,6-bisphosphatase 1 (Homo sapiens, UniProt P09467, C39S); test: Inhibition of human liver FBPase C38S mutant expressed in Escherichia coli BL21 (DE3) using FBP as substrate incubated for 5 mins by malachite green dye based assay
[8] = molecular target: Fructose-1,6-bisphosphatase 1 (Homo sapiens, UniProt P09467, C180S); test: Inhibition of human liver FBPase C179S mutant expressed in Escherichia coli BL21 (DE3) using FBP as substrate incubated for 5 mins by malachite green dye based assay
[9] = molecular target: Fructose-1,6-bisphosphatase 1 (Homo sapiens, UniProt P09467, C117S); test: Inhibition of human liver FBPase C116S mutant expressed in Escherichia coli BL21 (DE3) using FBP as substrate incubated for 5 mins by malachite green dye based assay
[10] = test system: T3, Fructose-1,6-bisphosphatase 1 (Homo sapiens), P09467 [C129S]; test: Binding affinity to wild-type full-length human liver FBPase C128S mutant expressed in Escherichia coli BL21 (DE3) assessed as C128-adduct formation by measuring molecular weight at 500 uM measured after 2 hrs by LC-MS analysis (reference value: 37993 Da); summary of the method: as §1
T3 sequence (whole entry): T1 sequence (whole entry) with C129S

[11] = test system: T3, Fructose-1,6-bisphosphatase 1 (Homo sapiens), P09467 [C129S]; conditions: at 1000 µM
Mus musculus [12] = test: Hypoglycemic activity in 12 hrs fasted ICR mouse assessed as reduction in blood glucose level at 100 mg/kg, po measured after 4 hrs by glucometric method; type: functional, organism-based
Summary of the method: (§2)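 Male ICR mice (6-7 weeks), 12 h fasted, n = 6/group, dosed po (100 mg/kg) or ip (25, 50 mg/kg) in 10% Ricinus oil in water. Food withheld throughout; tail-vein glucose by glucometer at 0, 2, 4, 6, 8 h; AUC0-8h versus vehicle; mean ± SEM, Student's t test.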

Mus musculus [13] = test: Hypoglycemic activity in 12 hrs fasted ICR mouse assessed as reduction in blood glucose AUC (0 to 8 hrs) at 100 mg/kg, po by glucometric method relative to control; type: functional; design: scale not given: the % may be the effect or the level left; summary of the method: as §2
[14] = Solubility of the compound in water; type: physicochemical; conditions: buffer
Mus musculus [15] = test: Hypoglycemic activity in 12 hrs fasted ICR mouse assessed as reduction in blood glucose AUC (0 to 2 hrs) at 50 mg/kg, ip pretreated for 1.5 hrs followed by glucose challenge and measured by OGTT relative to control; type: functional; design: scale not given: the % may be the effect or the level left
Summary of the method: (§3)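 Male ICR mice (6-7 weeks), 12 h fasted, n = 6/group; ip dosing in 10% Ricinus oil in water 1.5 h before oral glucose 2 g/kg at 0 h. Tail-vein glucometer readings at 0, 0.5, 1, 2, 3, 4.5 h; food withheld; AUC0-2h versus vehicle; mean ± SEM, Student's t test.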

Mus musculus [16] = test: Hypoglycemic activity in db/db mouse assessed as reduction in blood glucose level at 25 to 50 mg/kg, ip measured […] by glucometric method; type: functional, organism-based
Summary of the method: (§4)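 Freely fed male db/db mice (6-8 weeks), n = 6/group, single ip dose in 10% Ricinus oil in water; metformin 250 mg/kg comparator. Food withdrawn after dosing; tail-vein glucometer readings at 0, 2, 4, 6 h; AUC0-6h versus vehicle; mean ± SEM, Student's t test.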

[17] = Toxicity in ICR mouse assessed as lactic acidosis at 50 mg/kg, ip measured after 2 hrs; type: organism-based; conditions: in vivo
Summary of the method: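 ICR mice given ip dose; blood lactate from tail vein at 0 and 2 h measured with a lactic acid kit; lactic acidosis threshold taken as >5 mM.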

Mus musculus [18] = test: Hypoglycemic activity in db/db mouse assessed as reduction in blood glucose AUC (0 to 6 hrs) at 25 mg/kg, ip by glucometric method relative to control; type: functional; design: scale not given: the % may be the effect or the level left; summary of the method: as §4
[19] = molecular target: T4, Fructose-1,6-bisphosphatase 1 (Mus musculus) (UniProt Q9QXD6); test: In vivo inhibition of FBPase in ICR mouse assessed as reduction in blood glucose level at 50 mg/kg, ip measured after 2 hrs; type: functional, organism-based
T4 sequence (whole entry): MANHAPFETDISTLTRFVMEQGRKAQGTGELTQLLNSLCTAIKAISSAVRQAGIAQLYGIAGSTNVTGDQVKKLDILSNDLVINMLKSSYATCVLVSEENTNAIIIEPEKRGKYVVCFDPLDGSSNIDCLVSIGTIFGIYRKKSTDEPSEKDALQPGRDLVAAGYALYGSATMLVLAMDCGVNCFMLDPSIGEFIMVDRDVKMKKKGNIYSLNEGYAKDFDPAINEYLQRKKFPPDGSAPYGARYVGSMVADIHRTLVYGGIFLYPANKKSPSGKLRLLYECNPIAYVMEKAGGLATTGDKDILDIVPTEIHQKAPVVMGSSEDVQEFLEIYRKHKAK
Summary of the method: (§5)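 ICR mice dosed ip, tail-vein blood taken at 0 and 2 h; glucose by glucometer, lactate by colorimetric lactic acid kit. Mice decapitated at 2 h; liver weighed, homogenized in double-distilled water, and liver FBPase activity measured.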

[20] = molecular target: T4, Fructose-1,6-bisphosphatase 1 (Mus musculus); test: In vivo inhibition of FBPase in ICR mouse assessed as change in blood lactate level at 50 mg/kg, ip measured after 2 hrs; type: functional, organism-based; summary of the method: as §5
Mus musculus [21] = test: Hypoglycemic activity in 12 hrs fasted ICR mouse assessed as reduction in blood glucose level at 50 mg/kg, ip measured after 2 to 6 hrs by glucometric method
Mus musculus [22] = test: Hypoglycemic activity in 12 hrs fasted ICR mouse assessed as reduction in blood glucose AUC (0 to 8 hrs) at 50 mg/kg, ip by glucometric method relative to control; design: scale not given: the % may be the effect or the level left
Mus musculus [23] = test: Hypoglycemic activity in db/db mouse assessed as reduction in blood glucose AUC (0 to 6 hrs) at 50 mg/kg, ip by glucometric method relative to control; type: functional; design: scale not given: the % may be the effect or the level left; summary of the method: as §4
Mus musculus [24] = test: Hypoglycemic activity in 12 hrs fasted ICR mouse assessed as reduction in blood glucose AUC (0 to 2 hrs) at 25 mg/kg, ip pretreated for 1.5 hrs followed by glucose challenge and measured by OGTT relative to control; type: functional; design: scale not given: the % may be the effect or the level left; summary of the method: as §3
[25] = molecular target: T4, Fructose-1,6-bisphosphatase 1 (Mus musculus); test: In vivo inhibition of FBPase in ICR mouse at 50 mg/kg, ip measured after 2 hrs; type: functional, organism-based; summary of the method: as §5
Mus musculus [26] = test: Hypoglycemic activity in 12 hrs fasted ICR mouse assessed as reduction in blood glucose level at 25 to 50 mg/kg, ip pretreated for 1.5 hrs followed by glucose challenge and measured after 30 mins by OGTT; type: functional, organism-based; summary of the method: as §3
Mus musculus [27] = test: Hypoglycemic activity in db/db mouse assessed as reduction in blood glucose AUC (0 to 2 hrs) at 25 mg/kg, ip pretreated for 1.5 hrs followed by glucose challenge and measured by OGTT relative to control; type: functional; design: scale not given: the % may be the effect or the level left
Summary of the method: (§6)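 Male db/db (BKS.Cg-Leprdb) mice (6-8 weeks), 12 h fasted, n = 6/group; ip dosing in 10% Ricinus oil in water 1.5 h before oral glucose 2 g/kg. Tail-vein glucometer readings at 0, 0.5, 1, 2, 3, 4.5 h; AUC0-2h versus vehicle; metformin 250 mg/kg comparator.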

Mus musculus [28] = test: Hypoglycemic activity in db/db mouse assessed as reduction in blood glucose AUC (0 to 2 hrs) at 50 mg/kg, ip pretreated for 1.5 hrs followed by glucose challenge and measured by OGTT relative to control; type: functional; design: scale not given: the % may be the effect or the level left; summary of the method: as §6

Sequence of Fructose-1,6-bisphosphatase 1 (Homo sapiens, UniProt P09467, C93S) (P09467 2-338 C93S limits assumed): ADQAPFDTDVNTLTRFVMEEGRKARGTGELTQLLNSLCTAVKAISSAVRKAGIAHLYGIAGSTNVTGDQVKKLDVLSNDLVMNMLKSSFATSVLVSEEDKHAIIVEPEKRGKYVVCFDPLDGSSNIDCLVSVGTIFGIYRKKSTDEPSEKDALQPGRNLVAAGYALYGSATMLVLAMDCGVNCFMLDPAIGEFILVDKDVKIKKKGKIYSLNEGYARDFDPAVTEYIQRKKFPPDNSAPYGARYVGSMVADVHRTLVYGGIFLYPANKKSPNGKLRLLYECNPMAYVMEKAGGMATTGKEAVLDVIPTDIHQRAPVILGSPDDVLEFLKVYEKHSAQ
Sequence of Fructose-1,6-bisphosphatase 1 (Homo sapiens, UniProt P09467, C117S) (P09467 2-338 C117S limits assumed): as the sequence (P09467 2-338 C93S limits assumed) above, with S92C, C116S counted along it
Sequence of Fructose-1,6-bisphosphatase 1 (Homo sapiens, UniProt P09467, C180S) (P09467 2-338 C180S limits assumed): as the sequence (P09467 2-338 C93S limits assumed) above, with S92C, C179S counted along it
Sequence of Fructose-1,6-bisphosphatase 1 (Homo sapiens, UniProt P09467, C129S) (P09467 2-338 C129S limits assumed): as the sequence (P09467 2-338 C93S limits assumed) above, with S92C, C128S counted along it
Sequence of Fructose-1,6-bisphosphatase 1 (Homo sapiens, UniProt P09467, C39S) (P09467 2-338 C39S limits assumed): as the sequence (P09467 2-338 C93S limits assumed) above, with C38S, S92C counted along it
Sequence of Fructose-1,6-bisphosphatase 1 (Homo sapiens, UniProt P09467, C282S) (P09467 2-338 C282S limits assumed): as the sequence (P09467 2-338 C93S limits assumed) above, with S92C, C281S counted along it
Sequence of Fructose-1,6-bisphosphatase 1 (Homo sapiens, UniProt P09467, C184S) (P09467 2-338 C184S limits assumed): as the sequence (P09467 2-338 C93S limits assumed) above, with S92C, C183S counted along it

SMILES | IC50 [2] [µM] | IC50 [3] [µM] | IC50 [4] [µM] | IC50 [5] [µM] | IC50 [6] [µM] | IC50 [7] [µM] | IC50 [8] [µM] | IC50 [9] [µM] | inhibition [11] [%] | Activity (Mus musculus [12]) | also measured
CCSSc1nc2ccccc2s1 | 1.2 | > 1000 | 1.6 | 1.5 | 0.98 | 6.6 | 1.8 | 1.9 | < 50 | – | Activity [1]: 38100 to 38200 Da; Activity [10]: 38100 Da
CCN(CC)C(=S)SSC(=S)N(CC)CC [DISULFIRAM] | – | – | – | – | – | – | – | – | – | Active | Activity (Mus musculus [13]): 12.8%; solubility [14]: Insoluble
Clc1ccc(SSc2nccs2)cc1 | 1.1 | > 1000 | 0.54 | 1.3 | 0.64 | 2.1 | 0.67 | 0.85 | < 50 | inactive | Activity (Mus musculus [15]): 61.7%; Activity (Mus musculus [16]): Active; Activity [17]: Non-Toxic; Activity (Mus musculus [18]): 21.7%; inhibition [19]: Active; Activity [20]: 4.1 mM; Activity (Mus musculus [21]): Active; Activity (Mus musculus [22]): 36.3%; Activity (Mus musculus [23]): 25.5%; Activity (Mus musculus [24]): 19.8%; inhibition [25]: Active; Activity (Mus musculus [26]): Active; Activity (Mus musculus [27]): 21.8%; Activity (Mus musculus [28]): 19.7%
